According to ChEMBL document CHEMBL2384933, “Vitexin inhibits inflammatory pain in mice by targeting TRPV1, oxidative stress, and cytokines” (J Nat Prod, 2013):

Tests used:
Set-up in all cases: dose 2.5 mg/kg, route intraperitoneal
Details in all cases: in vivo, 168 h
[1] = test system: Mus musculus; assay: Toxicity in Swiss mouse assessed as increase in myeloperoxidase activity in stomach at 2.5 mg/kg, ip for 7 days by spectrophotometric analysis; assay type: organism-based
How it was run: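 Same daily ip dosing for 7 days. Stomach was homogenized in 50 mM K2PO4 pH 6.0 with 0.5% HTAB and spun at 16100g for 2 min. Supernatant was mixed with 50 mM phosphate pH 6.0 containing 0.167 mg/mL o-dianisidine and 0.015% H2O2, then read at 450 nm three times within 1 min. Values came from a neutrophil standard curve, as neutrophils ×10^4/mg tissue.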

[2] = test system: Mus musculus; assay: Hepatotoxicity in Swiss mouse assessed as increase in plasma AST level at 2.5 mg/kg, ip for 7 days; assay type: toxicity, organism-based
How it was run: (§1)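 Mice dosed ip once daily for 7 days; the vehicle was saline or Tris/HCl buffer pH 8.0, with the vehicle data pooled. Plasma AST and ALT were measured with a diagnostic kit as markers of hepatotoxicity.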

[3] = test system: Mus musculus; assay: Hepatotoxicity in Swiss mouse assessed as increase in plasma ALT level at 2.5 mg/kg, ip for 7 days; assay type: toxicity, organism-based; how it was run: as §1

Measured: Activity

COc1ccc2c(c1)c(CC(=O)O)c(C)n2C(=O)c1ccc(Cl)cc1 [INDOMETHACIN]
Toxic: [1] | [2] | [3]
